The text below walks through data of article PMC5720355 (ACS chemical biology, 2017).

For test [1], the system named is Glioblastoma (U87-MG) cells. In words: Tau degradation in U87MG cells, immunoblot. The format is cell-based, human. The following applies: 50 μM, 24 h, cycloheximide 20 μg/mL.
Test [2] has as its target purified 20S proteasome with tau441 and GAPDH (Homo sapiens, UniProt P25787+P60900). In words: In vitro degradation of tau441. The settings on record: compounds 30 μM; SDS 0.02%. It counts as biochemical. The method, boiled down:
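Pre-incubate 15nM purified human 20S proteasome with test compound or vehicle for 20 min at RT in 20mM HEPES pH 7.4, 2mM EDTA, 1mM EGTA. Add recombinant tau441 plus GAPDH (0.1μM each, final) and incubate 1 h at 37 °C. Resolve on a 4-20% tris-glycine gel and immunoblot. Quantify tau by densitometry against untreated tau control.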

Test [3] has as its target human constitutive 20S proteasome (CT-L, β5) (Homo sapiens, UniProt P25787+P60900). In words: Proteasome activity assay, 20S chymotrypsin-like. It counts as biochemical. The following applies: for enhancement of 20S proteolytic (CT-L) activity, in words: CT-L peptide substrate.
The subject of test [4] is HEK 293 cells stably expressing ODC-GFPSpark. In words: ODC-GFPSpark degradation in HEK 293T cells, immunoblot. The format is cell-based, human. The settings on record: 50 μM, 24 h, cycloheximide 20 μg/mL.
Test [5] has as its system 20S proteasome. The following applies: read-out: EC50, enhancing 20S mediated protein degradation; cited from earlier work.
Test [6] addresses human constitutive 20S proteasome (T-L, β2) (Homo sapiens, UniProt P25787+P60900). Nature of the test: Proteasome activity assay, 20S tryptic-like. It counts as biochemical. The following applies: read-out: EC50, tryptic-like (T-L) activity; Boc-LRR-AMC.
Test [7] addresses 26S proteasome (Homo sapiens, UniProt P25787+P60900). In words: Proteasome activity assay, 26S-mediated proteolysis of CT-L peptide probe. The format is biochemical. The method, boiled down:
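Pre-incubate 1nM human 26S proteasome with test compound for 10 min at RT in 50mM Tris-HCl pH 7.5 containing 5mM MgCl2 and 2.5mM ATP. Add Suc-LLVY-AMC (10μM) and read the fluorescence increase per minute for 1 h at 37 °C (380-460nm). Express activity as fold of vehicle control.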

In test [8] the target is human constitutive 20S proteasome (Casp-L, β1) (Homo sapiens, UniProt P25787+P60900). In words: Proteasome activity assay, 20S caspase-like. It counts as biochemical. The following applies: read-out: EC50, caspase-like (Casp-L) activity; Z-LLE-AMC.
For test [9], the target named is purified human 20S proteasome with α-synuclein and GAPDH (Homo sapiens, UniProt P25787+P60900). In words: In vitro degradation of α-synuclein. The format is biochemical. The method, boiled down: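 Pre-incubate 15nM purified human 20S with test compound (3, 10, 30 μM) or vehicle for 20 min at RT in 20mM HEPES pH 7.4, 2mM EDTA, 1mM EGTA. Add recombinant α-synuclein and GAPDH (0.5μM each, final) and incubate 1 h at 37 °C. Immunoblot α-syn and GAPDH. Controls: reactions without 20S, and 20S pre-treated with bortezomib (3μM).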

Where only a bound is given, the exact number is not on record here.

Turning to `CC(C)CCCN1c2ccccc2Sc2ccccc21` [compound 1], the “tau concentrations compared to the vehicle control” value in test [1] is “modest clearance of tau”.
Consider `CCCCCCCCCCCCOS(=O)(=O)[O-].[Na+]` [SDS, sodium dodecyl sulfate], for which the “rate of 20S-mediated degradation of tau compared to 20S/vehicle control” value (“rate … of tau compared to 20S/vehicle control” below) in [2] is recorded as “prevents”.
Turning to `O=S(=O)(O)CCCN1c2ccccc2Sc2ccc(Cl)cc21` [compound 3], in [3], the “enhancement of 20S proteolytic (CT-L) activity, in words” value (“enhancement of 20S proteolytic” for short) was “no significant enhancement”.
With `CN(C)CCCN1c2ccccc2Sc2ccc(Cl)cc21` [chlorpromazine, reference compound], the “enhancement of 20S proteolytic” value in [3] was “enhanced 20S proteolytic activity”. The “GFP-ODC levels compared to controls” value in test [4] is listed as “reduced GFP-ODC levels”. Moreover, in test [2], the “rate … of tau compared to 20S/vehicle control” value was “significantly enhance”. Also, the “tau concentrations compared to the vehicle control” value in [1] is “significantly reducing tau concentrations”.
Take `CCCCC/C=C\C/C=C\C/C=C\C/C=C\CCCC(=O)Nc1ccc(O)cc1` [AM-404]: the EC50 (in general, the concentration needed to bring the measured effect to its halfway point) in [5] is about 32 µM.
Take `O=S(=O)(O)CCCCN1c2ccccc2Sc2ccccc21` [compound 2]: the 50% effective concentration (EC50) turned out to be 10 µM in [6] and 4.8 µM in test [8]. Moreover, the “effect on 26S-mediated proteolysis of the CT-L peptide probe” value in test [7] is recorded as “did not affect”. The “enhancement of 20S proteolytic” value in [3] was “enhanced 20S proteolytic activity”. Also, in test [3] (at 10 μM), the “fold enhancement of 20S activity” value is recorded as about 4 fold. Moreover, the “concentration above which 20S activity drops” value in test [3] (concentration response up to 70 μM, CT-L substrate) was over 35 µM. The “GFP-ODC levels compared to controls” value in test [4] was “reduced GFP-ODC levels”. Moreover, the “rate … of tau compared to 20S/vehicle control” value in test [2] is recorded as “significantly enhance”. In addition, in [1], the “tau concentrations compared to the vehicle control” value is given as “significantly reducing tau concentrations”. Further, in [9] (3, 10 and 30 μM, concentration-dependent), the “rate of 20S-mediated degradation of α-syn compared to 20S/vehicle control” value is recorded as “significantly enhanced”. Further, the “α-Syn levels in the absence of 20S or with 20S pretreated with bortezomib” value in test [9] (BTZ 3 μM) was “unaffected”. In addition, the “20S-mediated degradation of the structured protein GAPDH” value in [9] (any of the concentrations tested (3, 10, 30 μM)) is reported as “does not enhance”.
